Columns and labels:
[1] = molecular target: T1, Adrenergic receptor alpha-2 (Homo sapiens, UniProt P08913+P18825+P18089); assay: Displacement of [3H]-RX-821002 from human alpha-2 adrenergic receptor in brain prefrontal cortex membrane by liquid scintillation spectrometry; assay type: cell membranes
T1 sequence (P08913 whole entry): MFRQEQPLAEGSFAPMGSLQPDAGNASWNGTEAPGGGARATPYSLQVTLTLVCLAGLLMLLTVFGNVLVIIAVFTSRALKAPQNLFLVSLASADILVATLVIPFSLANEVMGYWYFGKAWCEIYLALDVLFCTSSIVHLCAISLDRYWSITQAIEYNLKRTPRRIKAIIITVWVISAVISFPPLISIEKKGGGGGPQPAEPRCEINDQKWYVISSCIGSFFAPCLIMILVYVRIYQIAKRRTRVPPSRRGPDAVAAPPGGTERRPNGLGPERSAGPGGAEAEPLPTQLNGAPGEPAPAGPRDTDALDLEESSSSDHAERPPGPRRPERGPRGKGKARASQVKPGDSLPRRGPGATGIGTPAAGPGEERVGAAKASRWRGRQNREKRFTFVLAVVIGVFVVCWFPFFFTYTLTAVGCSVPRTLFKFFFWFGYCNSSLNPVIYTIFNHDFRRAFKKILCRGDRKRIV
T1 sequence (P18825 whole entry): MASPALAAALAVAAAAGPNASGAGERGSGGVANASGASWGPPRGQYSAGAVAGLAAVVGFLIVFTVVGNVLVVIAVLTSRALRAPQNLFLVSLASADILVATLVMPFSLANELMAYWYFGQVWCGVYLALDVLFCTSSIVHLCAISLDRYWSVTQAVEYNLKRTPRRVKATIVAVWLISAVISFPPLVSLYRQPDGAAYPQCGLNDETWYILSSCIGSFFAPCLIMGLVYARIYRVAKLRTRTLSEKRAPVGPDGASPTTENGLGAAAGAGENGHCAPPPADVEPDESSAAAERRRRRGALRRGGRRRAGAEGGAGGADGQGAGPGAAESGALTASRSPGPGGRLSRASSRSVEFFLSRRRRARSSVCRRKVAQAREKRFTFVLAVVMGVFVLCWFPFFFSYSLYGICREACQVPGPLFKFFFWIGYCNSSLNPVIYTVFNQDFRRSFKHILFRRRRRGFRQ
T1 sequence (P18089 whole entry): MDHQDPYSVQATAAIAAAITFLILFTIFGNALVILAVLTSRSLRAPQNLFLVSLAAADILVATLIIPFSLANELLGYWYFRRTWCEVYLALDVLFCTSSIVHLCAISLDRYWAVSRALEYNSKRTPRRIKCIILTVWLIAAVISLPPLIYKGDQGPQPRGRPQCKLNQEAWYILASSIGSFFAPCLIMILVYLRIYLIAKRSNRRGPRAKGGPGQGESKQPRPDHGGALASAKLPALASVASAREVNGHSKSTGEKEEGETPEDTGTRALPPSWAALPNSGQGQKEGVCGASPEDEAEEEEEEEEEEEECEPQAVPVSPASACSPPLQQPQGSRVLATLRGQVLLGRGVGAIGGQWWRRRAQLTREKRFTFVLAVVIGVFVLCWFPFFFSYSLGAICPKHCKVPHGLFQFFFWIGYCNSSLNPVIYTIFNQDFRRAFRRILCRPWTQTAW
In short: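 Human prefrontal cortex brain membranes incubated with [3H]RX821002 (2 nM) in 50 mM Tris-HCl, pH 7.5, for 30 min at 25 °C, with competitor at 10 concentrations (10⁻¹²–10⁻³ M). Bound and free ligand separated by rapid vacuum filtration through GF/C filters, then scintillation counting. Adrenaline (10⁻⁵ M) defined nonspecific binding. Ki from one-site nonlinear regression, expressed as pKi.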

[2] = molecular target: T1, Adrenergic receptor alpha-2; assay: Antagonist activity at human alpha-2 adrenergic receptor in brain prefrontal cortex membrane assessed as inhibition of UK14304-induced [35S]-GTPgammaS binding by liquid scintillation spectrometry; assay type: functional, cell membranes
In short: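 Human prefrontal cortex membranes (40 μg protein) incubated 120 min at 30 °C with shaking in 50 mM Tris-HCl pH 7.4 with 1 mM EGTA, 3 mM MgCl2, 100 mM NaCl, GDP and 0.5 nM [35S]GTPγS. Compounds at 10 concentrations (10⁻¹²–10⁻³ M) were tested against agonist UK14304. Filtration through GF/C filters, then scintillation counting. Nonspecific binding defined with 10 μM unlabeled GTPγS; nonlinear curve analysis.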

Rattus norvegicus [3] = assay: Induction of noradrenaline release from Sprague-Dawley rat in prefrontal cortex at 1 to 100 uM local administration measured for every 70 mins by microdialysis; assay type: functional
In short: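 Male Sprague-Dawley rats (250–300 g), probe placed in PFC under 1.5% isoflurane; tested 18–24 h later. Probe perfused with aCSF (pH 7.4) at 1 μL/min. Compounds dissolved in aCSF were given by reverse dialysis at 1, 10, then 100 μM, each for 70 min. Dialysates collected every 35 min; NA measured by HPLC with amperometric detection. Values are % of mean basal (first 3–4 samples); three animals/group.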

Rattus norvegicus [4] = assay: Induction of noradrenaline release from Sprague-Dawley rat in prefrontal cortex at 10 mg/kg, ip […] by microdialysis; assay type: functional; conditions: route intraperitoneal

`Cl.N=C(N)Nc1ccccn1` showed a pKi [1] of 6.19.

`Cl.N=C(N)Nc1ccc(Br)cn1` was tested, and the pKi [1] was 5.62.

For `Cl.N=C(N)Nc1ccc(Cl)cn1`, the pKi [1] was 5.7.

`Cc1ccc(NC(=N)N)nc1.Cl` was tested, and the pKi [1] was 6.03.

With `Cl.N=C(N)Nc1ccc2c(n1)CCCC2` the pKi [1] was 6.78 and the EC50 [2] was 2.71 µM.

With `CCNc1ccc(NC(=N)N)nc1.Cl` the pKi [1] was 4.12.

`Cl.N=C(N)Nc1cccnc1` was tested, and the pKi [1] was 3.79.

Compound `Cl.N=C(N)Nc1ccc(Cl)nc1` has a pKi [1] of 5.18.

`Cc1ccc(NC(=N)N)cn1.Cl` showed a pKi [1] of 4.97.

With `Cl.N=C(N)Nc1cnc2c(c1)CCCC2` the pKi [1] was 5.57.

For `CCNc1ccc(NC(=N)N)cn1.Cl`, the pKi [1] was 6.35.

With `Cl.N=C(N)Nc1ccc([N+](=O)[O-])cn1` the pKi [1] was 5.

Work on `Cl.N=C(N)Nc1ccc(N)cn1` yielded a pKi [1] of 5.

Work on `Cl.c1ccc(NC2=NCCN2)nc1` yielded a pKi [1] of 6.44.

In the case of `Cl.Clc1ccc(NC2=NCCN2)nc1`, the pKi [1] is reported as 6.25.

With `Cc1ccc(NC2=NCCN2)nc1.Cl` the pKi [1] was 6.41.

Work on `Cl.c1cc2c(nc1NC1=NCCN1)CCCC2` yielded a pKi [1] of 6.27 and an EC50 [2] of 3.57 µM.

Compound `CCNc1ccc(NC2=NCCN2)nc1.Cl` has a pKi [1] of 5.65.

`Cl.c1cncc(NC2=NCCN2)c1` showed a pKi [1] of 5.28.

`Cl.c1nc2c(cc1NC1=NCCN1)CCCC2` gave a pKi [1] of 7.02, an EC50 [2] of 4.23 µM and an Emax (Rattus norvegicus [3]) of 148%. It also gave an Activity (Rattus norvegicus [4]) of 138%.

Work on `CCNc1ccc(NC2=NCCN2)cn1.Cl` yielded a pKi [1] of 7.13, an EC50 [2] of 6.71 µM and an Emax (Rattus norvegicus [3]) of 429%. The Activity (Rattus norvegicus [4]) was 186%.

Compound `Cl.N=C(Nc1ccccc1)Nc1ccccn1` has a pKi [1] of 6.21.

Compound `Cc1ccc(NC(=N)Nc2ccccc2)nc1.Cl` has a pKi [1] of 6.02.

In the case of `Cl.N=C(Nc1ccccc1)Nc1ccc2c(n1)CCCC2`, the pKi [1] is reported as 6.75.

Compound `Cl.N=C(NCCO)Nc1ccccn1` has a pKi [1] of 5.38.

For `Cc1ccc(NC(=N)NCCO)nc1.Cl`, the pKi [1] was 5.21.

`Cl.N=C(NCCO)Nc1ccc2c(n1)CCCC2` showed a pKi [1] of 5.83.

In the case of `Cl.N=C(NCc1ccco1)Nc1ccccn1`, the pKi [1] is reported as 6.32.

`Cc1ccc(NC(=N)NCc2ccco2)nc1.Cl` showed a pKi [1] of 6.28.

Compound `Cl.N=C(NCc1ccco1)Nc1ccc2c(n1)CCCC2` has a pKi [1] of 6.67 and an EC50 [2] of 37.01 µM.

`CCCNC(=N)Nc1ccc(Cl)cn1.Cl` showed a pKi [1] of 5.71.

`CCCNC(=N)Nc1ccc(C)cn1.Cl` was tested, and the pKi [1] was 6.74.

`Cl.c1ccc(NC2=NCc3ccccc3N2)cc1` gave a pKi [1] of 4.4.

With `Cl.OCCNC1=NCc2ccccc2N1` the pKi [1] was 6.26 and the EC50 [2] was 60.34 µM.

`Cl.c1coc(CNC2=NCc3ccccc3N2)c1` gave a pKi [1] of 5.35.

`CCCNC1=NCc2ccccc2N1.Cl` showed a pKi [1] of 4.33.

`Cl.OCCNC1=NCc2cccnc2N1` was tested, and the pKi [1] was 4.49.

`Cl.c1coc(CNC2=NCc3cccnc3N2)c1` showed a pKi [1] of 4.5.

`Cl.c1cnc2c(c1)CN=C(NCc1ccc3c(c1)OCO3)N2` gave a pKi [1] of 5.3.

From ChEMBL document CHEMBL3407390, “α2-adrenoceptor antagonists: synthesis, pharmacological evaluation, and molecular modeling investigation of pyridinoguanidine, pyridino-2-aminoimidazoline and their derivatives” (J Med Chem, 2015)
